In ChEMBL document CHEMBL1129501 (J Med Chem, 1996):

How the values were obtained:
Phosphodiesterase 1 [1] = target: T1, Phosphodiesterase 1 (Homo sapiens, UniProt P54750+Q01064+Q14123); assay: Inhibitory activity against calmodulin-dependent Phosphodiesterase was reported.; type: protein assay, Canis lupus familiaris
Method in brief: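 Calmodulin-dependent cAMP phosphodiesterase, 8-[3H]-cAMP substrate. Tritiated AMP converted to adenosine with snake venom 5'-nucleotidase. Nucleosides separated from substrate on Dowex anion exchanger, eluted with 3 mM acetic acid. Basal calmodulin-independent activity measured with 1 mM EGTA. Compounds in DMSO at several concentrations. IC50 against calmodulin-dependent activity, mean of triplicates ± standard error.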

Phosphodiesterase 1 [2] = target: T1, Phosphodiesterase 1; assay: Antagonistic potency against calmodulin-dependent cyclic AMP phosphodiesterase relative to Idoxifene; type: functional; details: Canis lupus familiaris
[3] = target: Estrogen receptor (Rattus norvegicus) (UniProt P06211+Q62986)
Phosphodiesterase 1 [4] = target: T1, Phosphodiesterase 1; assay: Antagonistic potency against calmodulin-dependent cyclic AMP phosphodiesterase relative to 4-Iodotamoxifen; type: functional; details: Canis lupus familiaris

| Compound | IC50 (Phosphodiesterase 1 [1]) [nM] | Relative potency (Phosphodiesterase 1 [2]) | Binding affinity [3] | Relative potency (Phosphodiesterase 1 [4]) |
| --- | --- | --- | --- | --- |
| CC/C(=C(\c1ccc(I)cc1)c1ccc(OCCN2CCCC2)cc1)c1ccccc1 [IDOXIFENE] | 1500 |  |  |  |
| CC/C(=C(\c1ccc(I)cc1)c1ccc(OCCCCCCN2CCCC2)cc1)c1ccccc1 | 500 | 3 | 4 |  |
| CC/C(=C(\c1ccc(I)cc1)c1ccc(OCCCCCCCCN(C)C)cc1)c1ccccc1 | 300 |  | 2 | 7.7 |
| CC/C(=C(\c1ccc(I)cc1)c1ccc(OCCCN(C)C)cc1)c1ccccc1 | 2000 |  | 8 | 1.2 |
| CC/C(=C(\c1ccc(I)cc1)c1ccc(OCCCCN2CCCC2)cc1)c1ccccc1 | 1000 | 1.5 | 9 |  |
| CC/C(=C(\c1ccc(I)cc1)c1ccc(OCCCCN(C)C)cc1)c1ccccc1 | 2200 |  | 25 | 1.1 |
| CC/C(=C(\c1ccc(I)cc1)c1ccc(OCCCCCCCCN2CCCC2)cc1)c1ccccc1 | 200 | 7.5 | 3.5 |  |
| CC/C(=C(\c1ccc(I)cc1)c1ccc(OCCCCCCN(C)C)cc1)c1ccccc1 | 400 |  | 8 | 5.8 |
| CC/C(=C(\c1ccc(I)cc1)c1ccc(OCCCCCCCCCN2CCCC2)cc1)c1ccccc1 | 200 | 7.5 | 1.5 |  |
| CC/C(=C(\c1ccc(I)cc1)c1ccc(OCCCCCN2CCCC2)cc1)c1ccccc1 | 800 | 1.9 | 8 |  |
| CC/C(=C(\c1ccc(I)cc1)c1ccc(OCCCN2CCCC2)cc1)c1ccccc1 | 1100 | 1.4 | 23 |  |
| CC/C(=C(\c1ccc(I)cc1)c1ccc(OCCCCCCCCCCN(C)C)cc1)c1ccccc1 | 1200 |  | 0.4 | 1.9 |
| CC/C(=C(\c1ccc(I)cc1)c1ccc(OCCCCCCCN2CCCC2)cc1)c1ccccc1 | 200 | 7.5 | 3 |  |
| CC/C(=C(\c1ccc(I)cc1)c1ccc(OCCCCCCCCCCN2CCCC2)cc1)c1ccccc1 | 1600 | 0.9 | 0.4 |  |
| CC/C(=C(\c1ccc(I)cc1)c1ccc(OCCN(C)C)cc1)c1ccccc1 | 2300 |  | 8 | 1 |
| CC/C(=C(\c1ccc(I)cc1)c1ccc(OCCCCCN(C)C)cc1)c1ccccc1 | 600 |  | 6 | 3.8 |
